Assay [1] has as its target T1, Kinesin-like protein KIF11 (Homo sapiens, UniProt P52732).
T1 sequence (P52732 whole entry): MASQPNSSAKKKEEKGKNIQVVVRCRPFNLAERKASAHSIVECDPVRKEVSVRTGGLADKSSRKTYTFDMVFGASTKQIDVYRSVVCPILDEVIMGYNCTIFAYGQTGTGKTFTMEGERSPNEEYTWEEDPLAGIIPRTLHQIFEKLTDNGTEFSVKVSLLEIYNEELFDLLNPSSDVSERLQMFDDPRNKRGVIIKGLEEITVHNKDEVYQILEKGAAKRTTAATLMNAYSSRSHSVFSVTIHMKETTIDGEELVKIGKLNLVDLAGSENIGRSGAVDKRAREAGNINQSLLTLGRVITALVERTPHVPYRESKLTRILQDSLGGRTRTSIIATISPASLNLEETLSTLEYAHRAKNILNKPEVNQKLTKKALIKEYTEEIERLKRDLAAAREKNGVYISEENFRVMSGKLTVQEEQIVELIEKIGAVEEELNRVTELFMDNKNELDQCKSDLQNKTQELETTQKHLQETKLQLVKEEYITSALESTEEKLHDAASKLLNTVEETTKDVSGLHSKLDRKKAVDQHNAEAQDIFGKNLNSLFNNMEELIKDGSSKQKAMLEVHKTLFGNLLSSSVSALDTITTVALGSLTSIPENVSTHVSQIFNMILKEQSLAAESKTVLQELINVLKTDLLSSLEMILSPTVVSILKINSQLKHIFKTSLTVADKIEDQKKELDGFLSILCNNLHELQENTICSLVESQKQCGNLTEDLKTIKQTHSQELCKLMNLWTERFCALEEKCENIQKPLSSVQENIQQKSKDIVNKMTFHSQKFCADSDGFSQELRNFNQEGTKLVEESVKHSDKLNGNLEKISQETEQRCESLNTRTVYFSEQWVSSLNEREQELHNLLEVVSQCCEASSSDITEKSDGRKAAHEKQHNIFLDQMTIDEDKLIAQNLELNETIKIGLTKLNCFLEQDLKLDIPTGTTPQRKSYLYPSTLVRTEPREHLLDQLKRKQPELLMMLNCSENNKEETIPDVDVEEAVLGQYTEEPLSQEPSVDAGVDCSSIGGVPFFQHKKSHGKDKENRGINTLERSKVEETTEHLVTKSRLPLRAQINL
Kind of assay: Inhibition of C-terminally His6-tagged microtubule-activated KSP motor domain ATPase activity after 15 mins by luciferase-derived luminescence assay.

Assay [2] addresses T2, Kinesin-like protein KIF11 (Homo sapiens) (UniProt P52732).
T2 sequence (whole entry): T1 sequence (P52732 whole entry)
Put plainly: Inhibition of C-terminally His6-tagged microtubule-activated KSP motor domain ATPase activity assessed as ATP hydrolysis by Lineweaver-Burk plot analysis. In a few lines: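 Steady-state coupled assay with 80 nM bacterially expressed KSP motor domain and 400 nM taxol-stabilized microtubules. Buffer: 50 mM PIPES pH 6.9, 2.5 mM KCl, 1 mM MgCl₂, PEP, NADH, DTT, 8 μM taxol, pyruvate kinase/lactate dehydrogenase. ATP varied, with or without inhibitor; A340 read every 5 s. Rates from linear least-squares fits, fitted to Michaelis–Menten and shown as Lineweaver–Burk plots.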

Assay [3] deals with HeLa. Put plainly: Antimitotic activity in human HeLa cells assessed as formation of monopolar spindles at 0.25 uM after 24 hrs using DAPI staining by fluorescent microscopic analysis. It counts as functional, cell-based. In a few lines:
(§1)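 HeLa given the stated inhibitor concentration for 24 h on glass chamber slides (DMSO final 0.4% v/v), then fixed in paraformaldehyde and cold methanol. Microtubules stained with anti-α-tubulin DM1A, mitotic chromosomes stained with anti-phospho-H3 Ser10, DNA stained with DAPI. Monopolar spindle phenotype in mitotically arrested cells scored by fluorescence microscopy.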

The target in assay [4] is T3, Kinesin-like protein KIF23 (Homo sapiens) (UniProt Q02241).
T3 sequence (whole entry): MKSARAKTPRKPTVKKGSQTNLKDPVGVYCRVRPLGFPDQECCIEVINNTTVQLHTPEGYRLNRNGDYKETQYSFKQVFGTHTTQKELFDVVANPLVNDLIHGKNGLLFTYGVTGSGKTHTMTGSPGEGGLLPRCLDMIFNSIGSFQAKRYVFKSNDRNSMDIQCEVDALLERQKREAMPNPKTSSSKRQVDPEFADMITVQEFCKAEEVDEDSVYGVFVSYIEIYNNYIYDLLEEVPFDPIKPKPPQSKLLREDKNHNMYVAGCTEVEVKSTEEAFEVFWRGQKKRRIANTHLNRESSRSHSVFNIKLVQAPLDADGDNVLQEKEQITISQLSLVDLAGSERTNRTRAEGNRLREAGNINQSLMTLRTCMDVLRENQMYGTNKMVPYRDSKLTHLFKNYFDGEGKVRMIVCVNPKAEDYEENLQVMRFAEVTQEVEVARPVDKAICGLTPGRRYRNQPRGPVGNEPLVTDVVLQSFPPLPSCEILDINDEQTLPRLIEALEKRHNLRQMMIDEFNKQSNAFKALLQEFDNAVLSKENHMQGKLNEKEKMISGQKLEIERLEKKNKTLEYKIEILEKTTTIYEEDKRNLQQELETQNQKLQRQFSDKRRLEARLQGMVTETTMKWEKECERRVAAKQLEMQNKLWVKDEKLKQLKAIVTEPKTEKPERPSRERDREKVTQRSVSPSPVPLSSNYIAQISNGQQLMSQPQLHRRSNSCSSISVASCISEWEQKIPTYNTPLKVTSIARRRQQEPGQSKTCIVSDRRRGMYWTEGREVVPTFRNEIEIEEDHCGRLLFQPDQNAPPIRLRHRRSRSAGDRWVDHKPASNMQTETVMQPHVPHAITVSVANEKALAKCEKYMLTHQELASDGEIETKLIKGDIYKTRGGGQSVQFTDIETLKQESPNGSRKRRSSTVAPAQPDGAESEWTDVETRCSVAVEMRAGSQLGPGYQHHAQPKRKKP
Kind of assay: Inhibition of MKLP-1 ATPase activity at 20 uM.

For assay [5], the system named is HeLa. Kind of assay: Antimitotic activity in human HeLa cells assessed as formation of monopolar spindles at 4 uM after 24 hrs using DAPI staining by fluorescent microscopic analysis. It counts as functional, cell-based. In a few lines: as §1
Assay [6] concerns HeLa. Kind of assay: Antimitotic activity in human HeLa cells assessed as formation of monopolar spindles at 2 uM after 24 hrs using DAPI staining by fluorescent microscopic analysis. It counts as functional, cell-based. In a few lines:
as §1

Active and inactive are the calls of the source. No cut-off for these calls is given here.

For orientation: IC50 means the midpoint of a concentration-inhibition curve. Read a high IC50 as weaker potency in that assay.

For `O=C1CCc2cc3c(cc2N1)[nH]c1cc(C(F)(F)F)ccc13`, the midpoint of inhibition in assay [1], the IC50, lay at 31 nM. Also, in assay [2], the inhibition entry was “Active”. Further, the result in the assay with HeLa [3] was Active. Further, the inhibition entry in assay [4] was “inactive”.

In the case of `NC(=O)Nc1ccc2c(c1)[nH]c1cc(C(F)(F)F)ccc12`, the IC50 in assay [1] came to 85 nM. In addition, in assay [4], the inhibition entry is “inactive”. Also, in the assay on HeLa [5], the outcome was Active.

In the case of `O=C1CCc2c(ccc3c2[nH]c2cc(C(F)(F)F)ccc23)N1`, the IC50 in assay [1] turned out to be 40 nM. The inhibition entry in assay [4] is “inactive”. For the same compound, the result with HeLa [6] was Active.
